These results are taken from ChEMBL document CHEMBL1132257, “Apstatin analogue inhibitors of aminopeptidase P, a bradykinin-degrading enzyme” (J Med Chem, 1999).

Each structure is given as a SMILES string.

Assay [1] in a line: Inhibition against Aminopeptidase P from Escherichia coli. The procedure, abridged: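 Recombinant E. coli AP-P, preincubated with 0.73 mM MnCl2 (0.02 mM residual in assay). Hydrolysis of 0.5 mM Arg-Pro-Pro in 0.1 M Hepes pH 8.0 tracked by fluorescence of free arginine. IC50 by linear regression of rate vs log inhibitor concentration over 10 concentrations, triplicate each.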

The target in assay [2] is T1, Xaa-Pro aminopeptidase 1 (Homo sapiens, UniProt Q9NQW7). Description: Inhibition against cytosolic Aminopeptidase P from human heart. In a few lines:
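Human heart homogenate in 0.1 M potassium phosphate pH 6.8: the 40000g supernatant, or enzyme partly purified on TNB-thiol agarose with dithiothreitol elution and exchange into Hepes. Assayed with 0.5 mM Arg-Pro-Pro, 0.1 M Hepes pH 8.0; arginine measured by fluorescence. IC50 by linear regression, 10 concentrations in triplicate.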

Assay [3] in a line: Inhibition against Aminopeptidase P from bovine. The class given is single protein. In a few lines: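 Source was bovine lung membrane-bound enzyme purified to homogeneity. Substrate 0.5 mM Arg-Pro-Pro, 0.1 M Hepes pH 8.0, with fluorimetric detection of released arginine. IC50 by linear regression of rate vs log [inhibitor] (linear part), using 10 concentrations near a preliminary estimate, in triplicate.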

Assay [4] has as its target T1, Xaa-Pro aminopeptidase 1. Description: Inhibition against Aminopeptidase P from human platelets. In a few lines: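 Enzyme from human platelets: washed in PBS with prostacyclin, freeze-thawed, sonicated; the 43000g 2 h supernatant was used. Substrate 0.5 mM Arg-Pro-Pro, 0.1 M Hepes pH 8.0, fluorimetric arginine read-out. IC50 from triplicate rates at 10 concentrations, by linear regression of rate vs log concentration.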

Assay [5] addresses Xaa-Pro aminopeptidase 2 (Homo sapiens, UniProt O43895). Put plainly: Inhibition against membrane bound human aminopeptidase P. The procedure, abridged:
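Partially purified membrane-bound AP-P from human or cynomolgus lung, released from microsomes by phosphatidylinositol-specific phospholipase C and then centrifuged. Triplicate rates at 10 inhibitor levels; IC50 by linear regression of the linear part of the rate vs log concentration plot.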

Assay [6] addresses T2, Xaa-Pro aminopeptidase 2 (Rattus norvegicus, UniProt Q99MA2).
T2 sequence (Q99MA2 whole entry): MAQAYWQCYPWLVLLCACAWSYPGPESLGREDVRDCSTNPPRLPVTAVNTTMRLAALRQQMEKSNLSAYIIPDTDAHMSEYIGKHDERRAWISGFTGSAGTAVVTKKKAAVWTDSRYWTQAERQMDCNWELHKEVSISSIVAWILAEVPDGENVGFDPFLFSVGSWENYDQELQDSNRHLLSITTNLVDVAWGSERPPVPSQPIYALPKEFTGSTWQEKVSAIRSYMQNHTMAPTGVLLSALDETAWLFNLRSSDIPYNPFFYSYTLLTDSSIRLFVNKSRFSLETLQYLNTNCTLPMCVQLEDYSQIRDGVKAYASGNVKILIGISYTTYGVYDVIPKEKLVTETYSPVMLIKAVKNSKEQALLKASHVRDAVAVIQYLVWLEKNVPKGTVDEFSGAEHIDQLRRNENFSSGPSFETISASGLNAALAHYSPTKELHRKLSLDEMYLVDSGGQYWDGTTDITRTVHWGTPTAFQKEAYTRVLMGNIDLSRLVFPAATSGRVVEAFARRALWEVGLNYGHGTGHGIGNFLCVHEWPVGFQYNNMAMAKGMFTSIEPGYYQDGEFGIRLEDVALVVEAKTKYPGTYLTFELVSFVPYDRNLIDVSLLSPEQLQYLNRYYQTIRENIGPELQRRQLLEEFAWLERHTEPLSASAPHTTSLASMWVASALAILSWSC
Put plainly: Activity against membrane bound rat aminopeptidase P. In a few lines:
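Membrane-bound AP-P purified to homogeneity from rat lung; 0.5 mM Arg-Pro-Pro substrate in 0.1 M Hepes, pH 8.0; free arginine release read by fluorescence. IC50 from 10 inhibitor concentrations around an approximate value, each in triplicate, by linear regression of the linear portion of rate vs log inhibitor concentration.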

T1 sequence (Q9NQW7 whole entry): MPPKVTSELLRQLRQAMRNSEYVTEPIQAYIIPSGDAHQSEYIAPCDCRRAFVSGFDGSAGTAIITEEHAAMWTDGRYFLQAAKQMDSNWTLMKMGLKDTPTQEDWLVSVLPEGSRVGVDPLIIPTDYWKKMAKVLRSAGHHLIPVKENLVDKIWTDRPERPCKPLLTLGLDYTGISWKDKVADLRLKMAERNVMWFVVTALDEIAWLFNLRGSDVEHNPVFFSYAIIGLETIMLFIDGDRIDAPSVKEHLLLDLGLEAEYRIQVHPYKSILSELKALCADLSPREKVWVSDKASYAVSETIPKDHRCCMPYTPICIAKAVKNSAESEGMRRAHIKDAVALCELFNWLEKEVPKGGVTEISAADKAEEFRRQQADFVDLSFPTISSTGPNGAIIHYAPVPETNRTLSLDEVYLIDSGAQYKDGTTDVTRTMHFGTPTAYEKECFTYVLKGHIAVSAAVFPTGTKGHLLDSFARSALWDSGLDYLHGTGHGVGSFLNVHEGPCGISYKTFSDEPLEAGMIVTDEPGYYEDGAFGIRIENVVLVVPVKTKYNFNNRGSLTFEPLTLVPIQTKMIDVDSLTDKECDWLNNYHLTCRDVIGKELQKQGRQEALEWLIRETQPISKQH
Sequence of Xaa-Pro aminopeptidase 2 (Homo sapiens, UniProt O43895) (O43895 whole entry): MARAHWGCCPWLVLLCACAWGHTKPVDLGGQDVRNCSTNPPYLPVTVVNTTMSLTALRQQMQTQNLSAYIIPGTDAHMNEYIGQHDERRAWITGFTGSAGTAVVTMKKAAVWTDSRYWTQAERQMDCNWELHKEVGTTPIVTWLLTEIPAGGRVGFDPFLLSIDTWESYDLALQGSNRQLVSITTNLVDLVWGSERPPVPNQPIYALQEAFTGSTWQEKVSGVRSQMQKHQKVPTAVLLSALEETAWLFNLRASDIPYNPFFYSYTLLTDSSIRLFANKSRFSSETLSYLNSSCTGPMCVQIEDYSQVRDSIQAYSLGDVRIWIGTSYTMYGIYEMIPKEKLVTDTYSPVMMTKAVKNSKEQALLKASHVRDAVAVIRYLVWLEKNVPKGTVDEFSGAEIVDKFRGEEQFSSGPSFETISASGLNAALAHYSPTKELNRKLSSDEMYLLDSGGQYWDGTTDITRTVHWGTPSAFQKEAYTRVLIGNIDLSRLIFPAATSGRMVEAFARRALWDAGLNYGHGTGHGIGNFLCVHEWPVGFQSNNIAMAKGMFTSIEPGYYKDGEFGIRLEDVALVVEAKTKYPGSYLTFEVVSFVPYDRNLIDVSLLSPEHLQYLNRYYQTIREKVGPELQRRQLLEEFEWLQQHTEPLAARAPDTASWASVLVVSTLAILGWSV

Turning to `C[C@H](NC(=O)[C@@H]1CCCN1C(=O)[C@@H]1C[C@@H](O)CN1C(=O)[C@@H](O)[C@H](N)Cc1ccccc1)C(N)=O`, the IC50 in assay [1] is 160 µM; against Xaa-Pro aminopeptidase 1 [2] it was more than 2000 µM; in assay [3], more than 2000 µM; at Xaa-Pro aminopeptidase 1 [4] it was more than 2000 µM.
Regarding `C[C@H](NC(=O)[C@@H]1CCCN1C(=O)[C@@H]1CCCN1C(=O)[C@@H](O)[C@H](N)Cc1ccccc1)C(N)=O`, the IC50 in assay [1] was 9 µM; against Xaa-Pro aminopeptidase 1 [2] it was 21 µM; in assay [3], 9.4 µM; on Xaa-Pro aminopeptidase 1 [4], 18 µM.
On the same counts, the results for `NC(=O)[C@@H]1CCCN1C(=O)[C@@H]1CCCN1C(=O)[C@@H](O)[C@H](N)Cc1ccccc1` are 16 µM, 45 µM, 1300 µM and 250 µM.
Take `C[C@H](NC(=O)[C@@H]1CCCN1C(=O)[C@@H]1CSCN1C(=O)[C@@H](O)[C@H](N)Cc1ccccc1)C(N)=O`: the IC50 in assay [1] stood at 41 µM; against Xaa-Pro aminopeptidase 1 [2], 82 µM; in assay [3], 34 µM.
As to `C[C@H](NC(=O)[C@@H]1CCCN1C(=O)C1CCCC1S)C(N)=O` (stereo in doubt; 12), the IC50 is 6.3 µM against Xaa-Pro aminopeptidase 1 [2], 10 µM in assay [3], 29 µM against Xaa-Pro aminopeptidase 2 [5] and 3.4 µM on Xaa-Pro aminopeptidase 2 [6].
With `C[C@H](NC(=O)[C@@H]1CCCN1C(=O)C1CCCC1S)C(N)=O` (stereo in doubt; 13), the IC50 in assay [1] was more than 3000 µM; at Xaa-Pro aminopeptidase 1 [2], 53 µM; in assay [3], 300 µM; against Xaa-Pro aminopeptidase 2 [5], 390 µM; against Xaa-Pro aminopeptidase 2 [6] it was 150 µM.
For the compound `C[C@H](NC(=O)[C@@H]1CCCN1C(=O)C1CCCCC1C(=O)NO)C(N)=O` (stereo in doubt; 14), the figures for the IC50 (in assay [1]; on Xaa-Pro aminopeptidase 1 [2]; in assay [3]) were 130 µM, more than 3000 µM and 50 µM, respectively.
The corresponding values for `C[C@H](NC(=O)[C@@H]1CCCN1C(=O)C1CCCCC1C(=O)NO)C(N)=O` (stereo in doubt; 15) are more than 2000 µM, more than 2000 µM and more than 500 µM.
On to `C[C@H](NC(=O)[C@@H]1CCCN1C(=O)C1CCCCC1C(=O)NO)C(N)=O` (stereo in doubt; 16), for which the IC50 is 2000 µM in assay [1], more than 5000 µM on Xaa-Pro aminopeptidase 1 [2] and more than 5000 µM in assay [3].
